In the library only some 1.6% were active in any assay of this set; here they are far more common.
SR-BI HDL uptake: inhibitors of SR-BI mediated HDL lipid uptake, primary screen, ldlA[mSR-BI] cells, fluorescence, single point; Scavenger receptor class B member 1 (Mus musculus), Q61009; ldlA[mSR-BI] CHO cells, DiI-HDL uptake fluorescence, 3 h; inhibition, % at 12.5 µM; 320,000 compounds, 0.96% hits; AID 488896, 2010;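 active = mean replicate inhibition of at least 70% and a set share of replicates each scoring 70 or more; inconclusive = meets just one of the two criteria; inactive = fails both criteria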;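 also: 0% = median of neutral control wells and 100% = median of positive control wells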
TLR9-MyD88 block: inhibitors of TLR9-MyD88 association in cells, primary screen, cell-based, CHO, BLA complementation, fluorescence. CCF4 FRET ratio. inhibition, % at 4.98 µM. 340,000 compounds, 0.21% hits. AID 504734, 2011;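 active = inhibition above the mean over all tested compounds plus 3 SD, cut at about 21% in these data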;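 also: 0% = DMSO only wells and 100% = clavulanate BLA inhibitor control wells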
NOD2-RIPK2 inh: NOD2-RIPK2 binding disruptors in cells, primary screen, fluorescence, CHO cells, BLA complementation; AID 624267, 2012; 360,000 compounds, 0.38% hits; CCF4 ratio; inhibition, % at 4.98 µM; Receptor-interacting serine/threonine-protein kinase 2 (Homo sapiens), O43353; in the data active = inhibition above about 21%;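 also: 0% = vehicle only and 100% = reference blocker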
SR-BI DiI-HDL act: activators of SR-BI mediated DiI-HDL uptake, primary screen, ldlA[mSR-BI] CHO cells, DiI fluorescence | 3 h; 100 = double the neutral-control signal | activation, % at 12.5 µM | 320,000 compounds, 0.096% hits | AID 504775, 2011;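 active = mean replicate activation of at least 60% and every replicate at or above 60%; inconclusive = mean or all-replicate condition met, but not both; inactive = mean below 60% and not all replicates reaching 60%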;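 also: 0% = median plate neutral-control signal and 100% = twice that signal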
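Assay system: CHO ldlA[mSR-BI] cells, LDL receptor-null, SR-BI overexpressing; medium: Ham's F12 with 0.5% BSA, HEPES 25 mM, pH 7.4; also added: DiI-HDL 10 µg/mL; timing: 3 h uptake period with compound, 37 °C; signal: DiI fluorescence, bottom read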
Hep lipid drop: inhibitors of hepatocyte lipid droplet formation, primary screen, imaging, high-throughput imaging, BODIPY stain | AML12 mouse hepatocytes, oleate lipid droplets | inhibition, % at 6.5 µM | 240,000 compounds, 0.4% hits | AID 1656, 2009;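 active = lipid droplet intensity inhibited by at least 50%, with more than 500 cells counted; inconclusive = wells with under 300 cells, treated as cytotoxic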
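material = mouse AML12 hepatocyte cell line, fixed after treatment | also added = 100 µM oleic acid challenge | doses = compound at 6.5 µM only | schedule = overnight exposure | technique = Image-based BODIPY and DAPI two-channel analysis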
TLR4-MyD88 BLA: inhibitors of TLR4-MyD88 association in cells, primary screen, cell-based, HeLa CL3-4, BLA complementation, FRET ratio. Toll-like receptor 4 (Homo sapiens) + Myeloid differentiation primary response protein …. HeLa CL3-4 TLR4/MyD88 BLA complementation. inhibition, % at 8.4 µM. 200,000 compounds, 0.18% hits; in the data active = inhibition above about 25%;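 also: 0% = vehicle and 100% = reference inhibitor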
DiI quench: DiI fluorescence quenching in cell-free counter-screen; cell-free DiI-HDL fluorescence quenching, 30 min; shares compounds with SR-BI HDL uptake; 470 compounds, 20% hits; AC50, µM (top dose mostly 35 µM), for inactives: at the highest dose activity change, negative = quenching;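 active = quenching, a falling signal, with AC50 below a set limit tied to the top valid dose, actives reach about 32 µM in these data; inconclusive = no clear call, values can overlap the other calls; inactive = rising signal, and the rest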
Active calls of the source: *.

What do the screens show for `COCCNC(=O)c1cc(OC)c(OC)cc1[N+](=O)[O-]`?
SR-BI HDL uptake: -14.3; TLR9-MyD88 block: 7.4; NOD2-RIPK2 inh: -7.1; SR-BI DiI-HDL act: 14.3; Hep lipid drop: 1.6; TLR4-MyD88 BLA: 1.2

What do the screens show for `Cc1c(Cl)cccc1NC(=O)c1ccc(OCC(=O)NCc2ccccc2)cc1`?
SR-BI HDL uptake: 35.5; TLR9-MyD88 block: -3.1; NOD2-RIPK2 inh: -1.8; SR-BI DiI-HDL act: -35.5; Hep lipid drop: 4.0; TLR4-MyD88 BLA: 9.1

How did Cc1c(/C=N/NC(=O)c2ccc(Br)o2)cnn1C do in these assays?
SR-BI HDL uptake: -15.0; NOD2-RIPK2 inh: -1.8; SR-BI DiI-HDL act: 15.0; Hep lipid drop: 1.0

How did COCc1cc(=O)oc2cc(NC(=O)c3ccc(C(C)(C)C)cc3)ccc12 do in these assays?
SR-BI HDL uptake: inconclusive; TLR9-MyD88 block: -5.6; NOD2-RIPK2 inh: -0.5; SR-BI DiI-HDL act: -71.4; Hep lipid drop: 6.4; DiI quench: 2.6%

What do the screens show for `Cc1ccc(C(=O)COc2cc(O)c3c(=O)cc(-c4ccccc4)oc3c2)cc1`?
SR-BI HDL uptake: 78.3*; TLR9-MyD88 block: -6.8; NOD2-RIPK2 inh: -6.5; SR-BI DiI-HDL act: -78.3; Hep lipid drop: -10.6; DiI quench: -3.8%

What do the screens show for `Cc1ccccc1C(=O)NC1CC2CCCC(C1)N2C(=O)Nc1ccccc1` (stereo unspecified)?
SR-BI HDL uptake: -15.4; TLR9-MyD88 block: -1.2; NOD2-RIPK2 inh: -4.1; SR-BI DiI-HDL act: 15.4; Hep lipid drop: -1.2; DiI quench: -2.6%

What do the screens show for `COc1ccc(CCNC(=O)CCC(=O)N2CC(C)Oc3ccc(Cl)cc32)cc1OC` (stereo unspecified)?
SR-BI HDL uptake: inconclusive; TLR9-MyD88 block: 3.2; NOD2-RIPK2 inh: 1.9; SR-BI DiI-HDL act: -71.2; Hep lipid drop: 8.2; DiI quench: -2.0%

How did CSC1=NCCN1C(=O)c1c(F)cccc1F do in these assays?
SR-BI HDL uptake: -19.9; TLR9-MyD88 block: -1.6; NOD2-RIPK2 inh: 4.2; SR-BI DiI-HDL act: 19.9; Hep lipid drop: 0.8; TLR4-MyD88 BLA: 3.8

How did Cc1ccc(C(=O)Cn2nnc(-c3cccs3)n2)cc1 do in these assays?
TLR9-MyD88 block: 5.0; NOD2-RIPK2 inh: 2.3; Hep lipid drop: 0.9

How did CC(C)(C)NC(=O)N1CCN(c2ncccc2C(F)(F)F)CC1 do in these assays?
SR-BI HDL uptake: 88.5*; TLR9-MyD88 block: -3.0; NOD2-RIPK2 inh: -2.2; SR-BI DiI-HDL act: -88.5; Hep lipid drop: -3.1; DiI quench: -4.1%

How did COc1ccccc1CCc1nnc(CCC(=O)N(C)Cc2cccc3cnccc23)o1 do in these assays?
SR-BI HDL uptake: 75.2*; TLR9-MyD88 block: -3.2; NOD2-RIPK2 inh: -9.1; SR-BI DiI-HDL act: -75.2; Hep lipid drop: -6.6; TLR4-MyD88 BLA: -3.7; DiI quench: 0.1%

Results for O=C1CN(S(=O)(=O)c2cc(Br)ccc2Br)CCN1 ?
SR-BI HDL uptake: -0.6; TLR9-MyD88 block: -6.5; NOD2-RIPK2 inh: 5.6; SR-BI DiI-HDL act: 0.6

How did COCCN(Cc1cn(C)nc1-c1ccc(Oc2ccccc2)cc1)C(C)C do in these assays?
SR-BI HDL uptake: 81.9*; TLR9-MyD88 block: -3.7; NOD2-RIPK2 inh: 2.2; SR-BI DiI-HDL act: -81.9; Hep lipid drop: 0.4; DiI quench: -3.7%
